Measurements: ChEMBL document CHEMBL3632496, “Novel 2-Carbonylbenzo[b]thiophene 1,1-Dioxide Derivatives as Potent Inhibitors of STAT3 Signaling Pathway” (ACS Med Chem Lett, 2015)
Activity calls are given as the source filed them. The rule behind the calls is not given here.

How the values were obtained:
[1] = test system: DU-145; assay: Cytotoxicity against human DU145 cells assessed as growth inhibition after 48 hrs by MTT assay; assay type: functional, cell-based; settings: DU-145, 48 h
[2] = test system: MDA-MB-231; assay: Cytotoxicity against human MDA-MB-231 cells assessed as growth inhibition after 48 hrs by MTT assay; assay type: functional, cell-based; settings: MDA-MB-231, 48 h
[3] = Cytotoxicity against human MDA-MB-435S cells assessed as growth inhibition after 48 hrs by MTT assay; assay type: functional, cell-based
[4] = test system: MCF7; assay: Cytotoxicity against human MCF7 cells assessed as growth inhibition after 48 hrs by MTT assay; assay type: functional, cell-based; settings: MCF7, 48 h
[5] = Cytotoxicity against human PANC1 cells assessed as growth inhibition after 48 hrs by MTT assay; assay type: functional, cell-based; settings: PANC-1, 48 h
[6] = test system: A549; assay: Cytotoxicity against human A549 cells assessed as growth inhibition after 48 hrs by MTT assay; assay type: functional, cell-based; settings: A549, 48 h
[7] = test system: SMMC-7721; assay: Cytotoxicity against human SMMC7721 cells assessed as growth inhibition after 48 hrs by MTT assay; assay type: functional, cell-based; settings: SMMC-7721, 48 h
[8] = Cytotoxicity against human HL-7702 cells assessed as growth inhibition after 48 hrs by MTT assay; assay type: cell-based; settings: L02, 48 h
[9] = molecular target: Signal transducer and activator of transcription 3 (Homo sapiens) (UniProt P40763); assay: Inhibition of STAT3 phosphorylation at Y705 in human MDA-MB-231 cells after 12 hrs by Western blot analysis; assay type: cell-based
Procedure, shortened: (§1)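 Cells were exposed for 12 h. Whole-cell lysates were immunoblotted with a Y705-phospho-STAT3-specific antibody and for total STAT3.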

[10] = molecular target: Signal transducer and activator of transcription 3 (Homo sapiens) (UniProt P40763); assay: Inhibition of STAT3 phosphorylation at Y705 in human MCF7 cells after 12 hrs by Western blot analysis; assay type: cell-based; procedure, shortened: as §1
[11] = molecular target: Signal transducer and activator of transcription 3 (Homo sapiens) (UniProt P40763); assay: Inhibition of STAT3 phosphorylation at Y705 in human MDA-MB-435S cells after 12 hrs by Western blot analysis; assay type: cell-based; procedure, shortened: as §1
[12] = molecular target: Signal transducer and activator of transcription 3 (Homo sapiens) (UniProt P40763); assay: Inhibition of STAT3-mediated luciferase activity in human HeLa cells at 4 uM after 12 hrs by luminescence assay relative to control; assay type: cell-based
Procedure, shortened: (§2)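 HeLa cells, which have constitutive STAT3, were transfected with a STAT3-dependent dual luciferase reporter. Reporter luminescence was measured after compound exposure. Values are mean ± SD of triplicate experiments and are compared with vehicle-treated control.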

[13] = molecular target: Mitogen-activated protein kinase; ERK1/ERK2 (Homo sapiens) (UniProt P27361+P28482); assay: Inhibition of ERK1/2 phosphorylation in human MDA-MB-231 cells at 1 to 4 uM after 12 hrs by Western blot analysis; assay type: cell-based
[14] = molecular target: Signal transducer and activator of transcription 3 (Homo sapiens) (UniProt P40763); assay: Inhibition of IL-6-induced STAT3 phosphorylation in overnight starved human MDA-MB-231 cells preincubated for 2 hrs followed by IL-6 induction by Western blot analysis; assay type: cell-based
Procedure, shortened: (§3)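 Cells were serum-starved overnight and pretreated with compound for 2 h. They were then stimulated with IL-6. Lysates were immunoblotted for phospho-STAT3.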

[15] = molecular target: Signal transducer and activator of transcription 3 (Homo sapiens) (UniProt P40763); assay: Inhibition of STAT3-mediated luciferase activity in human HeLa cells after 12 hrs by luminescence assay; assay type: cell-based; procedure, shortened: as §2
[16] = molecular target: Signal transducer and activator of transcription 3 (Homo sapiens) (UniProt P40763); assay: Inhibition of IL-6-induced STAT3 phosphorylation in overnight starved human MCF7 cells at 2 to 6 uM preincubated for 2 hrs followed by IL-6 induction by Western blot analysis; assay type: cell-based; procedure, shortened: as §3
[17] = molecular target: Signal transducer and activator of transcription 3 (Homo sapiens) (UniProt P40763); assay: Inhibition of STAT3-mediated luciferase activity in human HeLa cells at 2 uM after 12 hrs by luminescence assay relative to control; assay type: cell-based; procedure, shortened: as §2
[18] = molecular target: Serine/threonine-protein kinase mTOR (Homo sapiens) (UniProt P42345); assay: Inhibition of mTOR phosphorylation in human MDA-MB-231 cells at 1 to 4 uM after 12 hrs by Western blot analysis; assay type: cell-based
[19] = molecular target: Proto-oncogene tyrosine-protein kinase Src (Homo sapiens) (UniProt P12931); assay: Inhibition of Src phosphorylation in human MDA-MB-231 cells at 1 to 4 uM after 12 hrs by Western blot analysis; assay type: cell-based
Chain of Proto-oncogene tyrosine-protein kinase Src (Homo sapiens) (P12931 2-536 limits assumed): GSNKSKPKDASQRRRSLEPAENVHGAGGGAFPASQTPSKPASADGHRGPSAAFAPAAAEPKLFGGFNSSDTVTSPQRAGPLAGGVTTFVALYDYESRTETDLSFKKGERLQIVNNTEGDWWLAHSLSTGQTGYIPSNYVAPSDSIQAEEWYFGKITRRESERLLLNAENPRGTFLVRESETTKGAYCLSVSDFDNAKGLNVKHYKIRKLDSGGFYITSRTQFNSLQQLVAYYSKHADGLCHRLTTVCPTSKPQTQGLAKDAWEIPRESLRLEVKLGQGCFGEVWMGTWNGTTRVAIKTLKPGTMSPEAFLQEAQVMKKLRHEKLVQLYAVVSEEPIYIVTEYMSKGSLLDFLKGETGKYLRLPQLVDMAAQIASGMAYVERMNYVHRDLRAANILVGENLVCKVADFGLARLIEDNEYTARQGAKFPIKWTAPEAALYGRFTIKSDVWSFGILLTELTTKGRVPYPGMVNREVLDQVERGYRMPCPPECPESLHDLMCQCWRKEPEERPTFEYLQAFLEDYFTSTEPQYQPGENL

Chain of Signal transducer and activator of transcription 3 (Homo sapiens) (P40763 whole entry): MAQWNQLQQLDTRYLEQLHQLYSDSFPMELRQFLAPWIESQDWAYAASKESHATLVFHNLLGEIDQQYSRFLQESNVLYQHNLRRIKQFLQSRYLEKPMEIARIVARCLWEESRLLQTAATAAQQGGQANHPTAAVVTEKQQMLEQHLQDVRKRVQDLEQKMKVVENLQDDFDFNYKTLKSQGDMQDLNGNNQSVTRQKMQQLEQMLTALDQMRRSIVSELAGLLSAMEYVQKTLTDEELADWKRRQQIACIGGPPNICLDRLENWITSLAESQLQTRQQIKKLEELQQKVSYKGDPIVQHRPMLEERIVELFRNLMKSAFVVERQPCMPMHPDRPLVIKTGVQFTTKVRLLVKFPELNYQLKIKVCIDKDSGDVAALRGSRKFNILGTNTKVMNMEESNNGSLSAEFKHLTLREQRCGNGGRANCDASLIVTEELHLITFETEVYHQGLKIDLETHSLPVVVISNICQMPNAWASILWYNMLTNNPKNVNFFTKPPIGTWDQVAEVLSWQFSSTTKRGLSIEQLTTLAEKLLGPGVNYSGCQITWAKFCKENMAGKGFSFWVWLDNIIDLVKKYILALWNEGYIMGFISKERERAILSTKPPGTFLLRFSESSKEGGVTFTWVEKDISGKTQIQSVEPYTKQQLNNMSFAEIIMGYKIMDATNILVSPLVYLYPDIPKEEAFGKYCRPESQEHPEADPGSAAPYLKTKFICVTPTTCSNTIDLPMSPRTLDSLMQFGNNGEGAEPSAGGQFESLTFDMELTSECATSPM
Chain of Mitogen-activated protein kinase; ERK1/ERK2 (Homo sapiens) (P27361 whole entry, looked up): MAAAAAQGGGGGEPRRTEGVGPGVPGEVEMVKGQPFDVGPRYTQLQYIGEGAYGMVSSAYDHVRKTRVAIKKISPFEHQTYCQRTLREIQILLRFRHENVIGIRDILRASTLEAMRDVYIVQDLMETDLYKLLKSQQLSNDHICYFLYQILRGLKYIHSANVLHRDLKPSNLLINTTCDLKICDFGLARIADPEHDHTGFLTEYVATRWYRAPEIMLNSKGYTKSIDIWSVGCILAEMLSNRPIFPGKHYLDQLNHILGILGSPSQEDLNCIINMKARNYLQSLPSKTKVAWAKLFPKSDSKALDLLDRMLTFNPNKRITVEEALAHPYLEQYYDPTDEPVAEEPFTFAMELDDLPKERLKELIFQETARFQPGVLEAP
Chain of Mitogen-activated protein kinase; ERK1/ERK2 (Homo sapiens) (P28482 whole entry, looked up): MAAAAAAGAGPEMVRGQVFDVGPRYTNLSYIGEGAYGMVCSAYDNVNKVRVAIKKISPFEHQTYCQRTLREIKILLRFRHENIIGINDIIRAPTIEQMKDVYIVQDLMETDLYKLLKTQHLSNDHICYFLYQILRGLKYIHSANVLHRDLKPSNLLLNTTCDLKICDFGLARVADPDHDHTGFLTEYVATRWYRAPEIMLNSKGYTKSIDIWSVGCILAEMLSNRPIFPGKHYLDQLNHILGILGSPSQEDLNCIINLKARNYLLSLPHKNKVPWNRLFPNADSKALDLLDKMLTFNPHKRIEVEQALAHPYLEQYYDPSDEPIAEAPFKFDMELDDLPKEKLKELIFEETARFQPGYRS

| SMILES | IC50 [1] [nM] | IC50 [2] [nM] | IC50 [3] [nM] | IC50 [4] [nM] | IC50 [5] [µM] | IC50 [6] [nM] | other results |
| --- | --- | --- | --- | --- | --- | --- | --- |
| O=C(Nc1ccc(Cl)cc1)C1=Cc2c(Br)cccc2S1(=O)=O | 6340 | 3780 |  |  |  |  |  |
| O=C(NC1CCCCC1)C1=Cc2cc(Br)ccc2S1(=O)=O | 5730 | 5730 |  |  |  |  |  |
| O=C(C1=Cc2cc(Br)ccc2S1(=O)=O)N1CCOCC1 | 1910 | 1040 | 800 | 1050 | 3.95 | 2310 |  |
| CC(C)(C)NC(=O)C1=Cc2cc(Br)ccc2S1(=O)=O | 1350 | 1340 | 820 | 1270 | 3.34 | 2850 |  |
| Cc1ccc(NC(=O)C2=Cc3c(Br)cccc3S2(=O)=O)cc1 | 3030 | 2460 |  |  |  |  |  |
| CC(C)NC(=O)C1=Cc2cc(Br)ccc2S1(=O)=O | 2170 | 1090 | 930 | 1240 | 5.05 | 2970 | IC50 [7]: 2400 nM; IC50 [8]: 15 µM |
| CN(C(=O)C1=Cc2cc(Br)ccc2S1(=O)=O)c1ccccc1 | 1260 | 880 | 950 | 1130 | 4.38 | 2080 |  |
| CC1CCCN(C(=O)C2=Cc3cc(Br)ccc3S2(=O)=O)C1 (stereo unspecified) | 1410 | 1070 | 1370 | 1260 | 2.98 | 1940 |  |
| O=C(Nc1ccccc1)C1=Cc2c(Br)cccc2S1(=O)=O | 2640 | 1740 | 1390 | 1730 | 6.67 | 4090 | IC50 [7]: 2400 nM; IC50 [8]: 15 µM |
| CCCCNC(=O)C1=Cc2cc(Br)ccc2S1(=O)=O | 3860 | 2310 |  |  |  |  |  |
| O=C(Nc1ccccc1)C1=Cc2cc(NC(=O)c3ccccc3)ccc2S1(=O)=O | 6210 | 3210 |  |  |  |  |  |
| O=[N+]([O-])c1ccc2c(c1)S(=O)(=O)C=C2 | 2500 | 1560 | 1870 | 2160 | 2.9 | 2500 | inhibition [9]: Active; inhibition [10]: Active; inhibition [11]: Active; inhibition [12]: 36% |
| O=C(Nc1ccccc1)C1=Cc2cc([N+](=O)[O-])ccc2S1(=O)=O | 5190 | 3040 |  |  |  |  |  |
| O=C(Nc1cccc(Cl)c1)C1=Cc2c(Br)cccc2S1(=O)=O | 3390 | 2210 |  |  |  |  |  |
| O=C(Nc1ccccc1)C1=Cc2cc(Br)ccc2S1(=O)=O | 2770 | 1720 |  |  |  |  |  |
| O=C(C1=Cc2cc(Br)ccc2S1(=O)=O)N1CCCC1 | 1540 | 1270 | 940 | 1380 | 3.47 | 3470 |  |
| Cc1ccc(OC(=O)C2=Cc3c(Br)cccc3S2(=O)=O)cc1 | > 15000 | > 15000 |  |  |  |  |  |
| O=C(C1=Cc2cc(Br)ccc2S1(=O)=O)N1CCCCC1 |  |  |  |  |  |  | inhibition [9]: Dose-dependent effect; inhibition [10]: Dose-dependent effect; inhibition [13]: inactive; inhibition [14]: Dose-dependent effect; inhibition [15]: Dose-dependent effect; inhibition [16]: Active; inhibition [17]: 14%; inhibition [18]: inactive; inhibition [19]: inactive; inhibition [11]: Dose-dependent effect; inhibition [12]: 48% |
| CCN(CC)C(=O)C1=Cc2cc(Br)ccc2S1(=O)=O | 1460 | 1670 | 1540 | 890 | 1.94 | 1580 |  |
| CC1CCCCN1C(=O)C1=Cc2cc(Br)ccc2S1(=O)=O (stereo unspecified) | 980 | 950 | 980 | 990 | 2.14 | 1300 |  |
| O=C(Nc1ccccc1)C1=Cc2ccc(Br)cc2S1(=O)=O | 2660 | 1840 |  |  |  |  |  |
| O=C(Nc1ccc2c(c1)C=C(C(=O)N1CCCCC1)S2(=O)=O)c1ccccc1 | 2070 | 1680 |  |  |  |  |  |
